According to paper PMC3561458 (Investigational new drugs, 2011):

How the values were obtained:
patients [1] = details: cited from earlier work
patients [2] = details: cited from earlier work; remark: listed apart in the source
CDK2 = details: cited from earlier work
CDK1 = details: cited from earlier work
CDK4 = details: cited from earlier work
CDK7 = details: cited from earlier work
patients [3] = details: intravenous; cited from earlier work
Urinary excretion = assay type: in vivo, human; details: patients at the RP2D in S1
Method in brief: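 Urine is collected only from S1 patients dosed at the recommended phase II dose, with once-daily oral dosing for 7 days in 2-week cycles. Parent compound and metabolite in urine are measured by validated LC-MS-MS, with calibration ranges of 0.217–109 μM for the parent and 0.210–105 μM for the metabolite.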

Plasma pharmacokinetics = assay type: in vivo, human; details: across doses
Method in brief: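 The test compound is given orally once daily for 7 days in 2-week cycles (S1). Plasma is sampled in cycle 1 on days 1, 2, 4, 7, 8 and 9, and in cycle 2 on days 1, 4 and 7. Cycle 1 day 1 is sampled from 30 min to 24 h after dosing and day 7 from 30 min to 96 h. Parent and metabolite are measured by validated LC-MS-MS, with calibration ranges of 0.00109–1.09 and 0.00105–1.05 μM respectively.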

## Cc1ncc(-c2ccnc(Nc3ccc(S(C)(=O)=O)cc3)n2)n1C(C)C [AZD438]
Patients [1]
  toxicities: myelotoxicity, GI toxicity, fatigue, skin rash and electrolytes inbalance, with no neurological toxicity

## C[C@]12O[C@H](C[C@]1(O)CO)n1c3ccccc3c3c4c(c5c6ccccc6n2c5c31)CNC4=O [CEP-701]
Patients [2]
  most frequently reported side effects: predominantly GI-related (nausea, diarrhea, anorexia, constipation, and vomiting), and asthenia
  patients with stable disease for at least six months: three
  patients with stable disease for more than three months: Seven of 30

## CCc1cnn2c(NCc3ccc[n+]([O-])c3)cc(N3CCCC[C@H]3CCO)nc12 [dinaciclib]
Patients [1]
  toxicities: myelotoxicity, GI toxicity, fatigue, skin rash and electrolytes inbalance, with no neurological toxicity

## CN1CC[C@H](c2c(O)cc(O)c3c(=O)cc(-c4ccccc4Cl)oc23)[C@H](O)C1 [flavopiridol, reference compound]
CDK2
  inhibition of CDK2: demonstrated inhibition
CDK1
  inhibition of CDK1: demonstrated inhibition
CDK4
  inhibition of CDK4: demonstrated inhibition
CDK7
  inhibition of CDK7: demonstrated inhibition
Patients [3]
  clinical activity: showed activity in some patients with non-Hodgkin’s lymphoma, renal, prostate, colon, and gastric carcinomas
  main side effects: secretory diarrhea, a proinflammatory syndrome associated with hypotension, and hyperglycemia

## Nc1nc2cccc(-c3ccc(CN4CCS(=O)(=O)CC4)cc3)n2n1 [metabolite]
Urinary excretion
  amount excreted in urine: 13 % of dose
Plasma pharmacokinetics
  AUC0-24 of the metabolite relative to parent compound: approximately 30%
  Cmax of the metabolite relative to parent compound: approximately 30%

## CC[C@H](CO)Nc1nc(NCc2ccccc2)c2ncn(C(C)C)c2n1 [seliciclib]
Patients [1]
  toxicities: myelotoxicity, GI toxicity, fatigue, skin rash and electrolytes inbalance, with no neurological toxicity
